# Rows were chosen to be rich in hits. Some 2.7% of all compounds tested hit in one or more screens of this group.
# FGF22 binding-1: binders of human FGF22 protein, primary screen, FGF22 synaptogenesis inhibitor project, biophysical, thermal shift, single point; activity (Tm shift, normalised), % at 9.99 µM; AID 651658, 2012; 340,000 tested, 1.5% active; Fibroblast growth factor 22 (Homo sapiens), Q9HCT0; recombinant FGF22 thermal shift, SYPRO orange fluorescence; percent of sucrose octasulfate shift, DMSO zero;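 active = mean Tm shift, scaled 0 neutral to 100 positive control, at about 1.3% or above, every replicate too, limit read from the data; inconclusive = no clear call, values can overlap the other calls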
# Target sequence (Q9HCT0 whole entry, looked up): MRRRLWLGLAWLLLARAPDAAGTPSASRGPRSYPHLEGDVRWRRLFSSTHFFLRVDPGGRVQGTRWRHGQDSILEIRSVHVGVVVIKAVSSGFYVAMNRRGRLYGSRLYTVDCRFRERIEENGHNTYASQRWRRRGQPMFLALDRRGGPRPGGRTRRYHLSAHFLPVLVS
# HIV Env fusion: inhibitors of HIV-1 Env-driven cell-cell fusion, primary screen, HeLa-JRFL effector, CEM21 target cells, luciferase | inhibition, % at 12.3 µM | 360,000 tested, 1.1% active;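 active = mean replicate inhibition score of at least 50 and every replicate individually at or above 50; inconclusive = only one of the two criteria met; inactive = mean below 50 and not all replicates reaching 50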;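 also: 0% = plate neutral controls and 100% = maraviroc near 300 nM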
# F508del corr: F508del CFTR correction, initial screen, CFBE line, single point | 350,000 tested, 0.36% active | activity (quench increase), % at 7.58 µM | CFBE cells, YFP halide quenching; stimulated with forskolin plus potentiator P3; % fluorescence drop versus neutral controls;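 active = mean added fluorescence quench of at least 8% versus neutral control, with both replicates also reaching 8%; inconclusive = only one of the mean or replicate conditions met; inactive = mean below 8% and not both replicates reaching 8%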;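 also: cells transiently co-express mutant CFTR-F508del with the halide-sensitive YFP; corrector assay measuring rescue of mutant channel to the surface after 24 h compound exposure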
# S100A4 inh HTS: inhibitors of S100A4-myosin IIA peptide binding, primary screen, biochemical, fluorescence polarization, TAMRA-MyoIIA peptide; 360,000 tested, 0.14% active; Protein S100-A4 (Homo sapiens), P26447; AID 652163, 2013; inhibition, % at 10.7 µM;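 active = mean inhibition of at least 70% across replicates, with every replicate also reaching that level; inconclusive = mean inhibition reaches 70% but some replicates fall short; inactive = mean inhibition below 70%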
# Target sequence (P26447 whole entry, looked up): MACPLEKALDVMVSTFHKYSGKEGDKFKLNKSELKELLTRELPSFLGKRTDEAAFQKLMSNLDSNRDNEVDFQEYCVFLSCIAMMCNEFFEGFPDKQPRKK
#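 System – human S100A4 monomer protein, biochemical binding assay · Buffer or medium – Calcium-containing HEPES buffer, pH 7.2 · Timing – 5 min between mix addition and reading · Also added – TAMRA-labelled myosin IIA heavy-chain peptide probe, 5 nM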
# E-selectin induc: E-selectin induction in HUVECs, primary screen, imaging, HUVEC, immunofluorescence imaging, single point. P16581. normalized: neutral wells 0, TNF-alpha wells 100. activation, % at 7.58 µM. 260,000 tested, 0.37% active;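 active = mean E-selectin-positive cell signal at least 10% of the positive control, reached in at least 60% of replicates, without over 20% cell loss; inconclusive = no rule given, readout overlaps actives, possibly toxicity-flagged; inactive = the rest, including those meeting only one limit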
#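 Test system – human umbilical vein endothelial cells (HUVEC), E-selectin induction · Input – 3,000 HUVEC seeded per well · Buffer or medium – EGM-2, gelatin · Compound dosing – single-point compound dose · Detection – immunofluorescence imaging · Measure – percent E-selectin-positive cells · Controls – TNF-alpha high, DMSO low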
# FGF22 binding-2: binders of human FGF22 protein, dose response, FGF22 synaptogenesis inhibitor project, biophysical, thermal shift, cherry-pick retest | shares compounds with FGF22 binding-1 | recombinant FGF22 thermal shift, SYPRO orange fluorescence | thermal shift activity, °C (ΔTm) at 38 µM | 1,000 tested, 2% active | AID 720646, 2013;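 active = fitted rise in melting shift crosses a set limit at or below the top valid dose tested; inconclusive = flat fit at mid-level activity, or a poor quality fit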
# TSA no protein: compound-only thermal shift signal without protein, dose response, artefact control for FGF22 binder project, biochemical, cherry-picked samples, RT-PCR instrument; shares compounds with FGF22 binding-1; compound-only SYPRO orange thermal shift counter-screen, no protein; AC50, µM (highest dose often 38 µM); 1,000 tested, 2% active; AID 743019, 2013;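 active = rising signal whose fitted curve reaches the 0.54 level within the top valid dose, showing a melting point, actives reach about 13 µM in these data; inactive = the rest, including activity in the opposite direction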; also: value is where the raw curve crosses a fixed level and not half-maximal
# * marks the source's active call; other numbers are inactive results; i = inactive; ? = inconclusive; / = no result given; ! = not confirmed by another sample; [ ] = dose if it differs, or a comment.
SMILES,FGF22 binding-1,HIV Env fusion,F508del corr,S100A4 inh HTS,E-selectin induc,FGF22 binding-2,TSA no protein
NC(=O)c1cccnc1Nc1ccccc1F,1.4*,-36.6,-1.3,13.4,0.7,0.114,i
NS(=O)(=O)c1ccc(NC(=O)COC(=O)c2cn(-c3ccccc3)nc2-c2ccc(F)cc2)cc1,/,-7.2,/,/,0.9,/,/
CN1C(=O)NC(NS(=O)(=O)c2ccc(N)cc2)(C(F)(F)F)C1=O (stereo not given),3.8*,8.6,-3.5,-6.0,7.3,0.101,i
C/C(=N\NC(=O)c1ccc(NS(=O)(=O)c2cccs2)cc1)c1cccs1,1.5*,-11.6,-0.3,-1.4,0.0,0.017,i
Cc1ccc(CN2CCC(n3nccc3NC(=O)CCOc3ccccc3)CC2)o1,0.5,-8.6,1.6,0.6,-0.1,/,/
CCN1C(=O)C(CC(=O)Nc2ccc(OC)cc2)N(CCc2ccc(OC)cc2)C1=S (stereo not given),1.6*,-6.4,-2.5,2.1,/,0.125,i
NC(=O)CSc1nnc2ccc(-c3ccc(Cl)cc3)nn12,/,-12.0,1.2,-0.9,/,/,/
CC1CC(CC(=O)NC(=S)Nc2ccccc2Cl)C(=O)O1 (stereo not given),1.6*,0.7,-3.2,3.6,/,0.091,i
O=C(C[C@@H]1CC[C@H]2[C@@H](COC[C@@H](O)CN2C(=O)c2ccccc2F)O1)NCc1ccccc1,1.8*,/,1.3,-9.0,0.0,0.033[42 µM],i
O=C(O)c1[nH]c2ccc(Br)cc2c1CCN1C(=O)c2cccc([N+](=O)[O-])c2C1=O,3.0*,-7.7,0.1,-4.1,-0.1,/,i
Cc1nn(-c2ccccc2)c(Cl)c1/C=N/NC(=O)c1cccnc1,16.6*,-249.1,/,-2.9,-0.2,0.106,i
CC(=O)Nc1ccc(S(=O)(=O)Nc2ccn(Cc3ccccc3Cl)n2)cc1,2.1*,12.1,-0.5,-3.6,0.1,0.104,i
Cc1ccc(OCc2ccc(Br)cc2)c([N+](=O)[O-])n1,45.3*,-125.9,0.1,1.6,/,/,/
CCCC[n+]1c(C)sc2cc(OC)ccc21,0.1,5.4,-1.8,-21.7,/,/,/
CCCN(C)C[C@@H]1Oc2cc(-c3ccncc3)ccc2S(=O)(=O)N([C@@H](C)CO)C[C@@H]1C,-0.5,-18.3[16.7 µM],-1.7,11.1,-0.1,/,/
O=C(C[C@H]1CC[C@H]2[C@@H](COC[C@H](O)CN2CC2CCOCC2)O1)NCC1CCCCC1,2.4*,/,-2.1,-3.3,-0.1,-0.021[42 µM],i
C/C(CC(=O)Nc1ccc2c(c1)OCCO2)=N\NC(=O)COc1ccc(C)cc1Br,2.9*,6.9,-4.0,12.5,/,0.005,i
O=C(NC1CCCCC1)N1CC(=O)N2[C@H](C1)[C@H](c1ccc(-c3cccc(F)c3)cc1)[C@@H]2CO,0.5,/,0.3,-1.5,-0.5,/,/
CNC(=O)C[C@@H]1CC[C@@H]2[C@@H](COc3ccc(NS(=O)(=O)c4ccccc4C)cc3C(=O)N2C)O1,19.7*,15.4[16.7 µM],1.6,-3.2,0.0,-0.018[42 µM],i
O=C(CC1NC(=O)NC1=O)Nc1ccc(Cl)cc1 (stereo not given),/,-55.7,/,/,/,/,/
CC1=C(C(=O)N2CCOCC2)C(c2ccc(Br)cc2)NC(=S)N1c1ccccc1 (stereo not given),0.3,8.4,0.6,0.4,/,/,/
COC(=O)C[C@@H]1CC[C@@H](NS(=O)(=O)c2ccccc2F)[C@H](CO)O1,0.1,-2.6[16.7 µM],0.5,-2.0,-0.3,/,/
Cc1cc(C(=O)COc2ccc([N+](=O)[O-])cc2)c(C)n1C1CC1,0.0,-24.4,-1.1,0.8,/,/,/
Cc1sc2ncnc(N3CCCCC3)c2c1C,0.2,/,-2.2,-4.0,/,/,/
CC1CCN(Cc2c(C(=O)N/N=C/c3ccc(OC(C)C)cc3)nnn2-c2nonc2N)CC1,1.5*,4.7,4.0,-0.6,/,-0.122,i
SMILES,FGF22 binding-1,HIV Env fusion,F508del corr,S100A4 inh HTS,E-selectin induc,FGF22 binding-2,TSA no protein
CC(C)NC(=O)Nc1cccc2c1O[C@@H](CN(C)C(=O)Nc1ccc(F)cc1)[C@@H](C)CN([C@H](C)CO)C2=O,-0.1,/,-2.4,-5.1,-0.1,/,/
C[C@@H]1CCCCO[C@H](CN(C)CC2CCCCC2)[C@H](C)CN([C@H](C)CO)C(=O)c2cc(NC(=O)Nc3cccc4ccccc34)ccc2O1,1.3*,14.2[16.7 µM],-1.5,8.6,3.6,/,/
O=C(CCNC(=O)c1ccccc1)NNC(=O)c1ccc(F)cc1,0.2,/,1.6,-3.3,-1.8,/,/
CS(=O)(=O)Nc1ccc(C2=NN(C(=O)c3ccccc3)C(c3cccs3)C2)cc1 (stereo not given),0.2,15.0,/,1.0,3.9,/,/
C[C@@H]1CN([C@@H](C)CO)C(=O)Cc2cc(NS(=O)(=O)c3ccc(Cl)cc3)ccc2O[C@@H]1CN(C)CC1CCCCC1,/,-5.9[16.7 µM],5.6,51.7,18.8,/,/
CCCN(C)C[C@H]1Oc2cc(C#Cc3ccc(F)cc3)ccc2S(=O)(=O)N([C@H](C)CO)C[C@@H]1C,1.7*!,-0.7,-0.8,4.0,0.2,-0.192,i
Cc1ccc(S(=O)(=O)Nc2ccc3c(c2)C(=O)N([C@H](C)CO)C[C@H](C)[C@H](CN(C)C(=O)Nc2ccc(F)cc2)O3)cc1,-0.1,/,-1.0,-36.1,-0.1,/,/
CCOc1ccccc1CNC(=O)Cn1ccc2cc(S(=O)(=O)N3CCCCCC3)ccc21,0.1,27.3,1.5,-2.2,/,/,/
CO[C@@H]1CN(C)C(=O)c2ccc(NC(=O)C3CCOCC3)cc2OC[C@H](C)N(Cc2nccs2)C[C@@H]1C,-0.2,5.1[16.7 µM],1.8,-0.5,0.1,/,/
O=C(C[C@@H]1CC[C@H]2[C@@H](COC[C@@H](O)CN2C(=O)c2ccc(F)cc2)O1)NCc1cccc(F)c1,1.5*,/,0.7,-46.5,0.0,0.035,i
